Consider 16 compounds from ChEMBL document CHEMBL4627401, “Structure Optimization of Gatastatin for the Development of γ-Tubulin-Specific Inhibitor” (ACS Med Chem Lett, 2020).

In experiment [1] the test system is HeLa. The experiment in a line: Cytotoxicity against human HeLa cells assessed as reduction in cell viability incubated for 48 hrs by WST8 cells. It counts as functional, cell-based. An outline of the steps:
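HeLa cells were exposed to a range of concentrations for 48 h. Growth was read by WST-8 cell counting, and IC50 values were calculated from the resulting curves.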

For experiment [2], the system named is HeLa. Kind of experiment: Cytotoxicity against human HeLa cells assessed as cell viability at 100 uM incubated for 48 hrs by WST8 cells relative to control. The following applies: read-out: Activity. It counts as functional.
The species named for experiment [3] is Sus scrofa domesticus. The experiment in a line: Inhibition of porcine brain tubulin polymerization assessed as residual tubulin polymerization at 30 uM in presence of 0.8 M glutamate incubated for 30 mins by SDS-PAGE analysis (reference value: 84.8 +/- 9.9 %). In outline: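 Polymer was separated by ultracentrifugation (200,000g, 10 min, 25 °C), tubulin measured by 10% SDS-PAGE densitometry and expressed as % polymerized. Mean ± SD, three independent experiments.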

For experiment [4], the system named is HeLa. The experiment in a line: Induction of microtubule depolymerization in human HeLa cells at 30 uM incubated for 24 hrs by immunofluorescence microscopy. The class given is functional, cell-based. In outline: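 Interphase HeLa cells were treated for 24 h at 30 μM, then the MT network structure was examined by microscopy.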
The subject of experiment [5] is HeLa. Kind of experiment: Inhibition of gamma-tubulin in human HeLa cells assessed as abnormal spindle formation at 30 uM incubated for 24 hrs by immunofluorescence microscopy analysis relative to control. The class given is cell-based. In outline: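 Exponentially growing HeLa cells were treated with 30 μM for 24 h, then spindle morphology was classified as normal bipolar, bipolar with misaligned chromosomes, or multipolar. More than 100 cells were scored per experiment. Mean ± SD, three independent experiments, with DMSO as control.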

The test system of experiment [6] is HeLa. The experiment in a line: Inhibition of gamma-tubulin nucleation in human HeLa cells at 100 uM incubated for 15 mins. It counts as cell-based.
In experiment [7] the test system is HeLa. The experiment in a line: Inhibition of gamma-tubulin nucleation in human HeLa cells at 10 uM incubated for 15 mins. The class given is cell-based.
In experiment [8] the test system is HeLa. Kind of experiment: Inhibition of gamma-tubulin nucleation in human HeLa cells at 30 uM incubated for 15 mins. It counts as cell-based.
The species named for experiment [9] is Homo sapiens. The experiment in a line: Inhibition of human gamma tubulin assessed as reduction in GTP binding to gamma-tubulin at 50 uM incubated for 15 mins by alpha-[32P]-GTP binding assay.
Experiment [10] deals with HeLa. The experiment in a line: Inhibition of gamma-tubulin in human HeLa cells assessed as abnormal spindle formation at 1 uM incubated for 24 hrs by immunofluorescence microscopy analysis relative to control. It counts as cell-based.
Experiment [11] concerns HeLa. Kind of experiment: Inhibition of gamma-tubulin in human HeLa cells assessed as abnormal spindle formation incubated for 24 hrs by immunofluorescence microscopy analysis. It counts as cell-based.
The test system of experiment [12] is HeLa. Kind of experiment: Inhibition of gamma-tubulin nucleation in human HeLa cells at 0.3 uM incubated for 15 mins. The class given is cell-based.
Experiment [13] concerns HeLa. The experiment in a line: Induction of microtubule depolymerization in human HeLa cells at 100 nM incubated for 6 hrs by immunofluorescence microscopic method. It counts as functional, cell-based.
Experiment [14] is filed under the species Sus scrofa domesticus. Kind of experiment: Induction of porcine brain tubulin polymerization at 10 uM in presence of 0.2 M glutamate incubated for 30 mins by SDS-PAGE analysis (reference value: 36.3 +/- 8.1 %).

The source made the active and inactive calls. The rule behind the calls is not given here. Where only a bound is given, the exact number is not on record here.

As for `COc1cc(-c2coc3cc(OCc4ccccc4)c(OC4CCCCO4)cc3c2=O)c(OC)c2c1OC(C)(C)O2` (centres undefined), the 50% inhibitory concentration (IC50) in [1] is above 100 µM. In addition, the viability at 100 µM in [2] was 101%. The Activity in [3] is 69 to 92%. Also, in [4], the result was inactive. Further, in experiment [5], the inhibition result was “inactive”.

Regarding `C=CCOc1cc2c(=O)c(-c3cc(OC)c4c(c3OC)OC(C)(C)O4)coc2cc1OCc1ccccc1`, the IC50 in experiment [1] is above 100 µM. Besides, the viability at 100 µM in experiment [2] is 107%. In addition, the Activity in experiment [3] is 69 to 92%. In experiment [4], the outcome was inactive. In [5], the inhibition entry is “inactive”.

For the compound `COc1cc(-c2coc3cc(OCc4ccccc4)c(OC4CCCCO4)cc3c2=O)c(OC)c2c1OCO2` (centres undefined), the IC50 in [1] was above 100 µM. In [2], the viability at 100 µM turned out to be 99.1%. The Activity in experiment [3] is 69 to 92%. In addition, in experiment [4], the outcome was inactive. Also, the inhibition entry in experiment [6] is “inactive”.

Turning to `COc1cc2c(=O)c(-c3cc(OC)c4c(c3OC)OCO4)coc2cc1OCc1ccccc1`, in experiment [1], the IC50 came out at 10.5 µM. Besides, in [3], the Activity is 69 to 92%. In experiment [4], the result was inactive. For the same compound, the inhibition entry in experiment [5], in experiment [8] and in experiment [9] was “Active” each time. Moreover, the inhibition result in [7] is “inactive”.

As to `COc1cc(-c2coc3cc(OCc4ccccc4)c(OCc4ccccc4)cc3c2=O)c(OC)c2c1OCO2`, in experiment [1], the IC50 amounted to 1.1 µM. Further, the Activity in experiment [3] was 69 to 92%. Moreover, the outcome in experiment [4] was inactive. Besides, the inhibition result in experiment [8] and in experiment [10] was “Active” in each case.

In the case of `COc1cc2c(=O)c(-c3cc(OC)c(OC)c(OC)c3OC)coc2cc1OCc1ccccc1`, the 50% inhibitory concentration (IC50) in [1] was above 100 µM. Further, the viability at 100 µM in [2] came out at 77.3%. Besides, the Activity in experiment [3] was 69 to 92%. The result in experiment [4] was inactive. Further, in [5], the inhibition came to 65%. In addition, the inhibition result in experiment [7] is “inactive”. Also, in experiment [8], the inhibition entry was “Active”.

On to `C#CCOc1cc2c(=O)c(-c3cc(OC)c4c(c3OC)OCO4)coc2cc1OCc1ccccc1`, for which, in [1], the IC50 came out at 0.8 µM. The Activity in experiment [3] was 69 to 92%. The outcome in experiment [4] was inactive. Also, the inhibition result in experiment [11] is “Dose-dependent effect”. Further, the inhibition entry in [8], in experiment [12], in experiment [9] and in experiment [10] was “Active” throughout.

`COc1cc2c(c(OC)c1OC)-c1ccc(OC)c(=O)cc1[C@@H](NC(C)=O)CC2`: the result in experiment [13] was Active.

As to `CC(=O)O[C@H]1C(=O)[C@@]2(C)[C@H]([C@H](OC(=O)c3ccccc3)[C@]3(O)C[C@H](OC(=O)[C@H](O)[C@@H](NC(=O)c4ccccc4)c4ccccc4)C(C)=C1C3(C)C)[C@]1(OC(C)=O)CO[C@@H]1C[C@@H]2O`, in [14], the Activity stood at 91.6%. For the same compound, in experiment [13], the result was Active.

Take `COc1cc(-c2coc3cc(OCc4ccccc4)c(OCc4ccccc4)cc3c2=O)c(OC)c2c1OC(C)(C)O2`: the IC50 in [1] was above 100 µM. Also, in experiment [2], the viability at 100 µM came to 102%. In addition, the Activity in experiment [3] fell in the range of 69 to 92%. The result in experiment [4] was inactive. In experiment [5], the inhibition result was “inactive”.

For the compound `C#CCOc1cc2c(=O)c(-c3cc(OC)c4c(c3OC)OC(C)(C)O4)coc2cc1OCc1ccccc1`, in experiment [1], the IC50 is above 100 µM. In experiment [2], the viability at 100 µM came to 102%. Further, the Activity in experiment [3] was in the range of 69 to 92%. The result in experiment [4] was inactive. For the same compound, the inhibition entry in [5] was “inactive”.

Take `COc1cc(-c2coc3cc(OCc4ccccc4)c(O)cc3c2=O)c(OC)c2c1OCO2`: in experiment [1], the IC50 was determined as 5.8 µM. For the same compound, the Activity in experiment [3] fell in the range of 69 to 92%. For the same compound, in experiment [4], the result was inactive. Moreover, the inhibition result in experiment [8] was “Active”.

For the compound `COc1cc2c(=O)c(-c3ccc4c(c3)OCO4)coc2cc1OCc1ccccc1`, the IC50 in experiment [1] was above 100 µM. Also, the viability at 100 µM in [2] stood at 101%. Besides, the Activity in [3] is 69 to 92%. In addition, in [4], the result was inactive. In addition, the inhibition result in experiment [5] and in [6] was “inactive” throughout.

Consider `C=CCOc1cc2c(=O)c(-c3cc(OC)c4c(c3OC)OCO4)coc2cc1OCc1ccccc1`, for which the concentration for half-maximal inhibition (IC50) in [1] was determined as 9.9 µM. Also, in experiment [3], the Activity was 69 to 92%. Also, the outcome in [4] was inactive. For the same compound, the inhibition result in [8] was “Active”.

On to `COc1cc2c(=O)c(-c3cc(OC)c4c(c3OC)OC(C)(C)O4)coc2cc1OCc1ccccc1`, for which, in experiment [1], the IC50 is above 100 µM. For the same compound, the viability at 100 µM in [2] amounted to 100%. In addition, in experiment [3], the Activity lay within 69 to 92%. For the same compound, in experiment [4], the outcome was inactive. Further, the inhibition result in [5] and in experiment [6] was “inactive” in each case.

Regarding `COc1cc(-c2coc3cc(OCc4ccccc4)c(O)cc3c2=O)c(OC)c2c1OC(C)(C)O2`, the IC50 in experiment [1] is above 13 µM. Further, the Activity in [3] was 69 to 92%. Further, the result in experiment [4] was inactive. For the same compound, in [5], the inhibition entry was “inactive”.
